Experimental data published in the EternaBench riboswitch data.

Tested on: MS2 coat protein
Test: apparent Kd, MS2 coat protein; higher = weaker binding; RNA-MaP array; FMN 200 µM where present
Summary of the method: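 SNAP-549-labelled MS2 coat protein, doubled from 0.7 or 1.5 nM to 3 µM, was titrated over designs transcribed by stalled E. coli RNA polymerase on Illumina sequencing-chip clusters. Titrations were run without and then with constant ligand in 100 mM Tris-HCl pH 7.5, 80 mM KCl, 4 mM MgCl2, BSA, DTT, yeast tRNA and Tween-20. The apparent Kd is the median of filtered per-cluster fits to green signal normalised to red-channel RNA signal and control-cluster median Fmax.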

[1] = designed as: ON switch for flavin mononucleotide, no ligand
[2] = ligand present: flavin mononucleotide, designed as: ON switch for flavin mononucleotide
[3] = designed as: OFF switch for flavin mononucleotide, no ligand
[4] = ligand present: flavin mononucleotide, designed as: OFF switch for flavin mononucleotide

Sequence	apparent Kd [1] [nM]	apparent Kd [2] [nM]	apparent Kd [3] [nM]	apparent Kd [4] [nM]
UUAGCAUACCGAGGAUAUUCAUAUAAUAAAUAAACAUGAGGAUCACCCAUGUGGCGAAAGCCUAGGGAGAAGGCGGAAUGCUAA	220	21.9	–	–
UCAAAGAGAUCGAACGGGAGGCGUAAGGAUAUGCACAUGAGGAUCACCCAUGUCUACGAAAGUAGGCAGAAGGUACGCGGGAUU	253	30.6	–	–
UUGAAUUGAAACAUGAGGAUCACCCAUGUGUCAUAAUUGACAUAGGAUAUGUUUAUACUUUUAAAAUAGAAGGAUGACGAUACU	13.8	11.8	–	–
UCCUUGUCCUGAGGAUAUCCGUGGUUCCCGAAAGGAGAAGGCAGGACAUGAGGAUCACCCAUGUACCCAGAUAUCGUACAGAGA	–	–	50.4	360
GUAGCAUACCGAGGAUAUUCAUACCGGAAACGGACAUGAGGAUCACCCAUGUGGCGAAAGCCUUGGGAGAAGGCGGAAUGCUAC	552	25.1	–	–
UAUUAACAUGUAGGAUAUCUGCACGAUUAGUGCAGAGAAGGACAUGAGGAUCACCCAUGUAGAUCAUAAUAAUUUAAUUUAAUU	–	–	133	422
GUUGUGUGAGGAUAUUCCUGGCCGUGUGGCCGGUUUGGGUGGCAGAAGGUACAUGAGGAUCACCCAUGUACGGG	–	–	96.9	75.8
AAAAGAGUAGGAUAUCUGACGCGAAACAUGAGGAUCACCCAUGUAGGGCGGUCCUGCUUAAGAGAAGGGCUCAAAU	–	–	99.6	230
UGGCUACAUGAGGAUCACCCAUGUCAGGAUAUGCCGUUGGAUUGACAUCGUCGUACGGGUAGAAGGGACUGCGU	–	–	59.8	58.3
AUAGAAAGAUUAAUAUGAUUACAUGAGGAUCACCCAUGUAUAAAGGAUAUCGACGUCAAUGACGUCGAGAAGGUUAUACAUAAU	–	–	24.2	84
GUCAGCUCGUGAGGAUAUACAACACUGCUUCGGCAGUGUAUUAAGAUCACAUGAGGAUCACCCAUGUAGAAGGCACGACCUGAU	–	–	14.1	257
CUUUUGUGAGGAUAUUAGUAGUAGAUAGUUGGUGGUGUUGCUGAGAAGGCACAUGAGGAUCACCCAUGUACAAC	–	–	344	335
GGAGAUACAUGAGGAUCACCCAUGUAGGAUAUCUAGUAUAUAUAUGGCGAAAGCCAUAUAUAUAUAGAGAAGGGCGUACACACC	–	–	9	7.91
AUGUAGGAAGGAUAUAUAUGGAGCAUGCGUCUCUGAACAUUACAUGAGGAUCACCCAUGUAGAAGGUCCGCGGA	–	–	24.1	33.1
UGUCGGAGCAGAGGAUAUUACAUGAGGAUCACCCAUGUCUGAACCAAUAGCUGGAAACAGCAAUGUAAGAAGGCUGCUCCGACA	–	–	154	432
AUGAAGUCAGGAUAUCGUUAAUUUAGUUGUUUGUAUUAGUUCGAGAAGGGACAUGAGGAUCACCCAUGUAAGUA	–	–	31.7	38.5
GGAAGCACGACGGAGCUAAGGUAGAAGGAUAUCCACGGCUAUAUCCACAUGAGGAUCACCCAUGUGGAGAAGGUCUAUCUUAAG	–	–	5.51	8.8
AGUGACUACGUAGGAUAUUAAAUCAUGUACUACAUGAGGAUCACCCAUGUUAAUUUAACAUCAGCUGAGAAGGACGUGGUCACA	20.6	11.6	–	–
AUCAUGUAAGGAUAUGACUACAUAAAAAAAAAAAAAUGUAGUCAGAAGGUACAUGAGGAUCACCCAUGUACAAA	–	–	22.2	23.7
UCAGAGGCUGACAUGAGGAUCACCCAUGUUAGAUUGUUAUGUCAGGAUAUUAUCUGGCAACCAGAUGAGAAGGGACCCUCUGUG	22	7.67	–	–
GAGGACUGAAUAAAUAACUCAAAUACAUGAGGAUCACCCAUGUAGGAUAUCGUCAGGAAUACUGACGAGAAGGACAUACAGUCC	–	–	13.4	19.2
GGAUAGGACAGAGGAUAUACGGAUAGGAUCUACUAUCAAACAAGUCCUACAUGAGGAUCACCCAUGUAGAAGGCUGUCCUAUCG	–	–	16.9	22.1
AAAAUGGUACAGAAGGCGGAGCCCAACAUGAGGAUCACCCAUGUAUGGGUGUCGUCAGUAGUUACCGAGGAUAUGUAUCGGUAU	–	–	6.42	7.1
AACAGCUCGUCAGGAUAUACAAUACUGCUUCGGCAGUAUGAUAAGAUAACAUGAGGAUCACCCAUGUAGAAGGGACGAGCUGAA	–	–	6.23	7.47
UGGUACAUGAGGAUCACCCAUGUAAGAGCCCUCAUGCGAUGUAGAAGGAUAAUGGGAGUACUGCUAUAGGAUAUACAUGAGUUU	–	–	145	147
GGCGGCGCGGGCCACCGCAGGGCCAGAAGGACAUGAGGAUCACCCAUGUGGCAGGACAGGGCGGUGUAGGAUAUGGCAGGCUGG	–	–	8.35	10.6
CAUAUCCAAGGAUAUACGAUGGCUCCUUCCAUCGUGUGACCACAUGAGGAUCACCCAUGUAGAAGGUGGAUAUU	–	–	23.2	24
AGUAACAGAGGAUAUACUGUUUUAUGUGUUUGUUAUUUUGAACAUGAGGAUCACCCAUGUAGAAGGCUGAAUAA	–	–	22.2	21.3

Sequence	apparent Kd [1] [nM]	apparent Kd [2] [nM]	apparent Kd [3] [nM]	apparent Kd [4] [nM]
AUCACAGCCACAGGAUAUCCACAUGAGGAUCACCCAUGUUACCGAAGGGUAGGAGAAGGGUGGCGCUCGUUGCGGACGAUGAAU	121	15.1	–	–
CAGACACAUGAGGAUCACCCAUGUGAGGAUAUGCGUACGUUGUCCGUAGGCGACGUGCGCAGAAGGCACAAAGG	–	–	73.4	104
GCCAUCGUAUGAGGAUAUGGCACCGAAACGGUGCCAGAAGGCAUGUCAAUAGACAUGAGGAUCACCCAUGUAUUAUCGAUGGCA	367	37.1	–	–
CAGCGAUAGCUGAAUGGUACAUGGGAGGAUAUGGGAAGAUACAUGAGGAUCACCCAUGUUAAAUACUAGAAGGCCCAUGUACCU	14.9	5.45	–	–
CGUGUUAGAGGAGGAUAUAGCGCAAGAAGGUCGCUAGAAGGCCUUGACAUGAGGAUCACCCAUGUGAUCGGCUCUCUGGGUAAG	–	–	211	141
UGGACCGAGCUAUCGGUUGACUGGGAGGAUAUGACAUGAGGAUCACCCAUGUGGGAUCUAAAUUGUCAGAAGGCUCGUUCUGGG	–	–	–	234
CUCUUGUCAGGAUAUUAUGGACGAAGGCAGGGCCGCGUCAGUGAGAAGGGACAUGAGGAUCACCCAUGUAAAAU	–	–	97.8	74.6
AUCAGCUCGUCAGGAUAUACGUCACUGCGUCAGCAGUGUGGUAAGAUCACAUGAGGAUCACCCAUGUAGAAGGGACAAGCUGAU	–	–	13.1	270
UUACCUUAUGAGAAGGCGGUCAUGAAACAUGAUCGAGGAUAUCAUGUAAACAUGAGGAUCACCCAUGUAUGGGUAUUAUGGUAA	395	53.7	–	–
UGGUGCUAGGGAGGAUAUGGGAAGAUACAUGAGGAUCACCCAUGUUUAAGAAUGCCGAGAGGCAACUAGAAGGCCCUAGUACCU	457	20.9	–	–
AAUGAAACUUAGAAGGCCUACAUGAGGAUCACCCAUGUGGCUUUAAGUGUAGGAGGAUAUGAGGAUGCGGGUAGGAACCCACGC	–	–	6.37	14.8
UAGUUGCUAGGAUAUACUUGGGCAACUACUGAACCUAUAUAACAUGAGGAUCACCCAUGUAGAAGGAGCAUAUA	–	–	23.1	19.1
GCACGGUAUGUAGGAUAUGCAUAGCAUUGCUAUGCAGAAGGACAUGAGGAUCACCCAUGUAUGUAUUCCAUAUAUUUCCCGUGC	–	–	5.55	5.87
AGCUGGUGACAGCAUCCAUCAUAACAUGAGGAUCACCCAUGUAGAAGGCUGUACGGUUACCGUACAGAGGAUAUACAAUGAUGG	–	–	7.4	7.32
CAGGUAGACUGAGGAUAUACAAUAAGACCUAGUCUAUCUAGGUCAAUCACAUGAGGAUCACCCAUGUAGAAGGCAGUCUGCCUG	–	–	17.3	36.2
UGCAUGUAAGGAUAUGCAUCCGCCGACGUCCCGGCGCCACAGCAGAAGGUACAUGAGGAUCACCCAUGUGUCCC	–	–	21.3	49.2
CCUGGCUUAGGAUAUACAGGAACCGAGAACCCGGAAGUGAAACAUGAGGAUCACCCAUGUAGAAGGAAGAAAGC	–	–	26.8	23.1
AAACUGCAUGUGAGGAUAUGCACCGACUAAACCGGGCAGAAGGCACAUGAGGAUCACCCAUGUCAUCCUAUUGC	–	–	8.62	18.1
UAUUAUCACGAAGGAUAUGCUUACAUGAGGAUCACCCAUGUAUGUAUAUUGAUCCAGCGUAUUGAGCAGAAGGUCGUGAGUAAA	–	–	21.8	75.8
UAUGUUUUAGGAUAUUGUACUGCUGACAUGAGGAUCACCCAUGUAUGCUAACUCGGUUGUCGAGAAGGAGAAUAUG	–	–	59.4	44.2
CUUGUACAUGAGGAUCACCCAUGUUAGGAUAUCUCGCCGUCGGCUUGCCGACGGUAUUAGAGAAGGGACAAGGG	–	–	22.5	26.7
UUGUCUCAUGAGAAGGACAUGAGGAUCACCCAUGUAGGAUAUCAUGGGUCAGUGGAAUUGAAUCUUCGGAUUCAAUAACUCUAC	15	7	–	–
AGUCGGAUCUAUUAACAUGAGGAUCACCCAUGUAUUUGCAACUAGGAUAUCGAUUAUUAUUUCGUCGAGAAGGAGUAUACAUAA	–	–	24.2	37.3
UAAUAAUAGUCAGGAUAUAGUUAUUAUAAUAUACUAGAAGGGACACAUGAGGAUCACCCAUGUUUUAUAAUUUGUAAUUUAAAU	–	–	21.6	17.7
GCUGCGCGAGGAUAUGCGGUUCGCGCUGUGGCCCGUGGCGGACAUGAGGAUCACCCAUGUAGAAGGCGUGCGGG	–	–	13	15.1
CAUCUGGUGCAGAAGGGACAUAGGGUCCUUUGGUCGCUAAGUAUCCCACAUGAGGAUCACCCAUGUCAGGAUAUGUAUCUGGAU	–	–	15.9	30.1
UUUAAGCGAGGAUAUACAUGAGGAUCACCCAUGUCAAGUAUUCUUGACGCCGUGCUCUGUAGAAGGCGCAAUUA	–	–	65.2	522
